Assay results taken from ChEMBL document CHEMBL1130854, “Diarylsulfonamides as selective, non-peptidic thrombin inhibitors” (Bioorg Med Chem Lett, 1998).

Experiments:
[1] = Inhibitory activity against trypsin/plasmin/factor Xa
[2] = Compound was tested for the concentration which causes a doubling of the thrombin clotting time of human plasma.; assay type: functional
Procedure, shortened: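 Human plasma thrombin clotting time measured across inhibitor concentrations (μM). Coagulation time (sec) fitted to y = a + b·x^c, a being the uninhibited clotting time and b, c shape/location parameters. Value taken as the concentration that doubles the clotting time (IC200).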

Prothrombin = Prothrombin (Homo sapiens, UniProt P00734); assay: Inhibitory activity against thrombin

| Ki [1] [µM] | Ki (Prothrombin) [µM] | Compound | IC200 [2] [µM] |
| --- | --- | --- | --- |
| > 500 |  | O=S(=O)(Nc1cccc(OCCNc2ccncc2)c1)c1ccccc1 | 2.3 |
| > 500 | 0.023 | Cc1cc(NS(=O)(=O)c2ccccc2)cc(OCCNc2ccncc2)c1 | 0.29 |
| > 500 | 0.18 | Cc1cc(NS(=O)(=O)c2ccccc2)cc(OCCCCN=C(N)N)c1 | 10 |
| > 500 | 2 | Cc1cc(NS(=O)(=O)c2ccccc2)cc(OCCN=C(N)N)c1 | 38 |
| > 500 | 9.9 | Cc1cc(NS(=O)(=O)c2ccccc2)cc(OCCCCCN)c1 | >250 |
| > 500 | 0.63 | Cc1cc(NS(=O)(=O)c2ccccc2)cc(OCCCN=C(N)N)c1 | 10 |
| > 500 | 6.4 | Cc1cc(NS(=O)(=O)c2ccccc2)cc(OCCCCCN=C(N)N)c1 | 188 |
| > 500 | 170 | Cc1cc(NS(=O)(=O)c2ccccc2)cc(OCCCN)c1 | >250 |
| > 500 | 6.5 | Cc1cc(NS(=O)(=O)c2ccccc2)cc(OCCCCN)c1 | 179 |
| > 500 | 240 | Cc1cc(NS(=O)(=O)c2ccccc2)cc(OCCN)c1 | >250 |
| > 500 | 9 | Cc1cc(NS(=O)(=O)c2ccccc2)cc(OCCCCCCN)c1 | >250 |
| > 500 | 7 | Cc1cc(NS(=O)(=O)c2ccccc2)cc(OCCCCCCN=C(N)N)c1 | 237 |
